Laboratory results published in ChEMBL document CHEMBL1909532, “Comparative evaluation of two structurally related flavonoids, isoliquiritigenin and liquiritigenin, for their oral infection therapeutic potential” (J Nat Prod, 2011).
Converted amounts (≈) assume the structure as drawn. The source made the active and inactive calls. No cut-off for these calls is given here.

Experiments:
U-937 [1] = experiment: Antiinflammatory activity in human U937 cells assessed as inhibition of LPS-induced IL8 secretion at 5 ug/ml after 24 hrs by ELISA relative to control; format: functional; details: U-937, 24 h
Procedure, shortened: (§1)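 U937 monocytes differentiated with 10 ng/mL PMA for 48 h, then placed in RPMI-1% FBS. Pretreated 2 h with compound (0, 0.2, 1, 5 μg/mL), then stimulated with A. actinomycetemcomitans ATCC 29522 LPS (1 μg/mL) for 24 h. Cytokines and MMP-9 in supernatants measured by ELISA at 450 nm. Triplicates, two experiments, mean ± SD.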

U-937 [2] = experiment: Antiinflammatory activity in human U937 cells assessed as inhibition of LPS-induced IL1-beta secretion at 5 ug/ml after 24 hrs by ELISA relative to control; format: functional; procedure, shortened: as §1
U-937 [3] = experiment: Antiinflammatory activity in human U937 cells assessed as inhibition of LPS-induced MMP9 secretion at 5 ug/ml after 24 hrs by ELISA relative to control; format: functional; details: U-937, 24 h; procedure, shortened: as §1
[4] = biological target: T1, Collagenase (Porphyromonas gingivalis) (UniProt P33437); experiment: Inhibition of Porphyromonas gingivalis ATCC 33277 collagenase assessed as remaining activity at 25 ug/ml after 4 hrs by fluorimetric analysis relative to control
T1 sequence (whole entry): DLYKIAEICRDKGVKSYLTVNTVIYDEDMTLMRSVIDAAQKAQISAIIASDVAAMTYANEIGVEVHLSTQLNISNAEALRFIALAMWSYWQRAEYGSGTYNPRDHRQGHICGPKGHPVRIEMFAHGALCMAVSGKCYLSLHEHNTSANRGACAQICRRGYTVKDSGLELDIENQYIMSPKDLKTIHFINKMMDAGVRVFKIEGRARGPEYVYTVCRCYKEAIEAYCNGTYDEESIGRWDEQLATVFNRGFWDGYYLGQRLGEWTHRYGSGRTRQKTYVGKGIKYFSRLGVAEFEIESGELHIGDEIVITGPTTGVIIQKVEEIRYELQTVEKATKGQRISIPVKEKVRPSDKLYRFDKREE
Procedure, shortened: (§2)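 Two-day P. gingivalis ATCC 33277 culture supernatant incubated with fluorescein-conjugated DQ type I collagen (stock 100 μg/mL) in TCNB buffer, compound final 0, 5, 25 or 100 μg/mL. Incubated 4 h in the dark at room temperature, then fluorescence read. Triplicates, mean ± SD.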

U-937 [5] = experiment: Antiinflammatory activity in human U937 cells assessed as inhibition of LPS-induced TNFalpha secretion at 5 ug/ml after 24 hrs by ELISA relative to control; format: functional; details: U-937, 24 h; procedure, shortened: as §1
Prevotella intermedia [6] = experiment: Antibacterial activity against Prevotella intermedia ATCC 25611 at 40 ug/ml assessed as growth inhibition by microdilution technique relative to untreated control; format: functional; details: read-out: GI
Procedure, shortened: (§3)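 Broth microdilution against each strain; MIC read as lowest concentration with no growth. Growth also expressed as percent of compound-free control (set to 100%). Triplicate assays, two independent experiments, mean ± SD; Student's t test, p < 0.01.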

[7] = biological target: T1, Collagenase (Porphyromonas gingivalis); experiment: Inhibition of Porphyromonas gingivalis ATCC 33277 collagenase assessed as remaining activity at 5 ug/ml after 4 hrs by fluorimetric analysis relative to control; procedure, shortened: as §2
[8] = biological target: T1, Collagenase (Porphyromonas gingivalis); experiment: Inhibition of Porphyromonas gingivalis ATCC 33277 collagenase assessed as remaining activity at 100 ug/ml after 4 hrs by fluorimetric analysis relative to control; procedure, shortened: as §2
Prevotella intermedia [9] = experiment: Antibacterial activity against Prevotella intermedia ATCC 25611 by microdilution technique in presence of 1% fetal bovine serum; format: functional, organism-based
Procedure, shortened: (§4)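 Broth microdilution growth assay, repeated in medium supplemented with 1% fetal bovine serum or with 10% unstimulated whole saliva.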

[10] = biological target: Matrix metalloproteinase-9 (Homo sapiens) (UniProt P14780); experiment: Inhibition of human MMP9 assessed as remaining activity at 5 ug/ml after 4 hrs by fluorimetric analysis relative to control
Procedure, shortened: (§5)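 Active human recombinant MMP-9 (final 100 ng/mL) in TCNB buffer (50 mM Tris-HCl, 10 mM CaCl2, 150 mM NaCl, 0.05% Brij35, pH 7.5) with fluorescein-conjugated DQ gelatin (stock 1 mg/mL); compound final 0, 5, 25 or 100 μg/mL. Incubated 4 h at 37 °C in the dark; fluorescence at ex 490/em 520 nm.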

U-937 [11] = experiment: Cytotoxicity against human U937 cells assessed as loss of cell viability by MTT assay; format: cell-based
Procedure, shortened: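 PMA-differentiated U937 macrophages exposed to LPS or compound (up to 5 μg/mL) under the 24 h stimulation protocol; viability checked by MTT assay.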

[12] = biological target: Matrix metalloproteinase-9 (Homo sapiens) (UniProt P14780); experiment: Inhibition of human MMP9 assessed as remaining activity at 25 ug/ml after 4 hrs by fluorimetric analysis relative to control; procedure, shortened: as §5
[13] = biological target: Transcription factor Jun (Homo sapiens) (UniProt P05412); experiment: Inhibition of LPS-induced AP-1 activation in human U937 cells at 5 ug/ml after 1 hr relative to control; format: cell-based; details: U-937
Procedure, shortened: (§6)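 PMA-differentiated U937 macrophages pretreated with compound (5 μg/mL) for 1 h, then given LPS (1 μg/mL) for 1 h at 37 °C. Whole-cell extracts adjusted to 1 mg/mL protein. NF-κB p65 and AP-1 activation measured by TransAM kits; controls had no pretreatment.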

U-937 [14] = experiment: Antiinflammatory activity in human U937 cells assessed as inhibition of LPS-induced of IL6 secretion at 5 ug/ml after 24 hrs by ELISA relative to control; format: functional; procedure, shortened: as §1
Prevotella intermedia [15] = experiment: Antibacterial activity against Prevotella intermedia ATCC 25611 by microdilution technique in presence of 10% unstimulated whole salive; format: functional, organism-based; procedure, shortened: as §4
[16] = biological target: T1, Collagenase (Porphyromonas gingivalis); experiment: Inhibition of Porphyromonas gingivalis ATCC 33277 collagenase assessed at 100 ug/ml after 4 hrs by fluorimetric analysis relative to control; procedure, shortened: as §2
[17] = biological target: Transcription factor p65 (Homo sapiens) (UniProt Q04206); experiment: Inhibition of LPS-induced NF-kappaB p65 activation in human U937 cells at 5 ug/ml after 1 hr relative to control; format: cell-based; details: U-937; procedure, shortened: as §6
U-937 [18] = experiment: Antiinflammatory activity in human U937 cells assessed as inhibition of LPS-induced CCL5 secretion at 5 ug/ml after 24 hrs by ELISA relative to control; format: functional; procedure, shortened: as §1
[19] = biological target: Matrix metalloproteinase-9 (Homo sapiens) (UniProt P14780); experiment: Inhibition of human MMP9 assessed as remaining activity at 100 ug/ml after 4 hrs by fluorimetric analysis relative to control; procedure, shortened: as §5
Prevotella intermedia [20] = experiment: Bactericidal activity against Prevotella intermedia ATCC 25611 at 20 ug/ml by microdilution technique; format: functional, organism-based
Procedure, shortened: (§7)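 MBC: aliquots from wells without visible growth spread on agar plates and incubated five days under appropriate conditions; MBC is the lowest concentration giving no colonies.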

Porphyromonas gingivalis [21] = experiment: Bactericidal activity against Porphyromonas gingivalis ATCC 33277 at 40 ug/ml by microdilution technique; format: functional, organism-based; procedure, shortened: as §7
U-937 [22] = experiment: Antiinflammatory activity in human U937 cells assessed as inhibition of LPS-induced IL8 secretion after 24 hrs by ELISA; format: functional, cell-based; procedure, shortened: as §1
U-937 [23] = experiment: Antiinflammatory activity in human U937 cells assessed as inhibition of LPS-induced IL6 secretion at 0.2 ug/ml after 24 hrs by ELISA relative to control; format: functional, cell-based; procedure, shortened: as §1
Porphyromonas gingivalis [24] = experiment: Antibacterial activity against Porphyromonas gingivalis ATCC 33277 by microdilution technique in presence of 1% fetal bovine serum; format: functional, organism-based; procedure, shortened: as §4
U-937 [25] = experiment: Antiinflammatory activity in human U937 cells assessed as inhibition of LPS-induced IL6 secretion after 24 hrs by ELISA; format: functional, cell-based; procedure, shortened: as §1
Fusobacterium nucleatum [26] = experiment: Antibacterial activity against Fusobacterium nucleatum ATCC 25586 by microdilution technique; format: functional, organism-based; procedure, shortened: as §3
Porphyromonas gingivalis [27] = experiment: Antibacterial activity against Porphyromonas gingivalis ATCC 33277 by microdilution technique; format: functional; procedure, shortened: as §3
Prevotella intermedia [28] = experiment: Antibacterial activity against Prevotella intermedia ATCC 25611 assessed as growth inhibition at 5 ug/ml by microdilution technique relative to untreated control; format: functional; details: read-out: GI; procedure, shortened: as §3
U-937 [29] = experiment: Antiinflammatory activity in human U937 cells assessed as inhibition of LPS-induced IL1-beta secretion at 0.2 ug/ml after 24 hrs by ELISA relative to control; format: functional, cell-based; procedure, shortened: as §1
Fusobacterium nucleatum [30] = experiment: Antibacterial activity against Fusobacterium nucleatum ATCC 25586 by microdilution technique in presence of 10% unstimulated whole salive; format: functional, organism-based; procedure, shortened: as §4
Fusobacterium nucleatum [31] = experiment: Antibacterial activity against Fusobacterium nucleatum ATCC 25586 at 40 ug/ml assessed as growth inhibition by microdilution technique relative to untreated control; format: functional; details: read-out: GI; procedure, shortened: as §3
U-937 [32] = experiment: Antiinflammatory activity in human U937 cells assessed as inhibition of LPS-induced CCL5 secretion after 24 hrs by ELISA; format: functional, cell-based; procedure, shortened: as §1
Prevotella intermedia [33] = experiment: Antibacterial activity against Prevotella intermedia ATCC 25611 by microdilution technique; format: functional; procedure, shortened: as §3
U-937 [34] = experiment: Antiinflammatory activity in human U937 cells assessed as inhibition of LPS-induced IL1-beta secretion after 24 hrs by ELISA; format: functional, cell-based; procedure, shortened: as §1
U-937 [35] = experiment: Antiinflammatory activity in human U937 cells assessed as inhibition of LPS-induced TNFalpha secretion after 24 hrs by ELISA; format: functional, cell-based; procedure, shortened: as §1
Fusobacterium nucleatum [36] = experiment: Antibacterial activity against Fusobacterium nucleatum ATCC 25586 by microdilution technique in presence of 1% fetal bovine serum; format: functional, organism-based; procedure, shortened: as §4
Porphyromonas gingivalis [37] = experiment: Antibacterial activity against Porphyromonas gingivalis ATCC 33277 by microdilution technique in presence of 10% unstimulated whole salive; format: functional, organism-based; procedure, shortened: as §4

Matrix metalloproteinase-9 (Homo sapiens), sequence (P14780 whole entry): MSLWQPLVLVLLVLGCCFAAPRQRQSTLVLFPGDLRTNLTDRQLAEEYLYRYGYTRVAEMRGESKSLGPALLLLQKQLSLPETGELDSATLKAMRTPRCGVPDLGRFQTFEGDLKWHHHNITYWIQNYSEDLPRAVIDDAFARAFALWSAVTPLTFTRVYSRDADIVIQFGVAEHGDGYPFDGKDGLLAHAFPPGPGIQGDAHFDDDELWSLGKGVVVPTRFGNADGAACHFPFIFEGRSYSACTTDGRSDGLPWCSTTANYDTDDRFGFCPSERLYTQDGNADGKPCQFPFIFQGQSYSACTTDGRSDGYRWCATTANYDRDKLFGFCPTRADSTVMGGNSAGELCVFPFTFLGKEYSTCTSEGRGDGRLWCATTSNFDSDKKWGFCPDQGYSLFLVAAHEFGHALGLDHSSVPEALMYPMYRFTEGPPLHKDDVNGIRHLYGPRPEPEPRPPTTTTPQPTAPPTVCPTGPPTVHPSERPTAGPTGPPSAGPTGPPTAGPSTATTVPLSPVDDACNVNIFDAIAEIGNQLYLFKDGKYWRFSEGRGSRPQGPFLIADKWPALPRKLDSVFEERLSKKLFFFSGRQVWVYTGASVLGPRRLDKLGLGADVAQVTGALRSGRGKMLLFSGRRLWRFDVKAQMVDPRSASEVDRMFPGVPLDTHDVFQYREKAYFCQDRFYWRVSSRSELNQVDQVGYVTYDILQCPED
Transcription factor p65 (Homo sapiens), sequence (Q04206 whole entry): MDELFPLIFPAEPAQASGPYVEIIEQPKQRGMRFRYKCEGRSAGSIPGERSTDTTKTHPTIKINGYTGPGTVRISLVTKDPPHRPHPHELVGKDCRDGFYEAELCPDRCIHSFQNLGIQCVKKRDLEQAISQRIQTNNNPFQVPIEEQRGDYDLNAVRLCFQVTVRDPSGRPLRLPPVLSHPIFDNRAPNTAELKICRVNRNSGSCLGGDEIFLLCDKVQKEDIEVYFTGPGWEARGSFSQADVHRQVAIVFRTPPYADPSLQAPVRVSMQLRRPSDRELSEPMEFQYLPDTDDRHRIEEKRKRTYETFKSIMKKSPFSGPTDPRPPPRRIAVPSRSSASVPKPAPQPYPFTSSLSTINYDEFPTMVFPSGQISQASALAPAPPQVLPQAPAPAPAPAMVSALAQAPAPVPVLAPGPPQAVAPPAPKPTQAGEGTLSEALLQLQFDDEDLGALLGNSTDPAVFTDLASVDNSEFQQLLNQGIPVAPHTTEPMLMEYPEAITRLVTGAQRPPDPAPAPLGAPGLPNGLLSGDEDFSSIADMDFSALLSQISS
Transcription factor Jun (Homo sapiens), sequence (P05412 whole entry): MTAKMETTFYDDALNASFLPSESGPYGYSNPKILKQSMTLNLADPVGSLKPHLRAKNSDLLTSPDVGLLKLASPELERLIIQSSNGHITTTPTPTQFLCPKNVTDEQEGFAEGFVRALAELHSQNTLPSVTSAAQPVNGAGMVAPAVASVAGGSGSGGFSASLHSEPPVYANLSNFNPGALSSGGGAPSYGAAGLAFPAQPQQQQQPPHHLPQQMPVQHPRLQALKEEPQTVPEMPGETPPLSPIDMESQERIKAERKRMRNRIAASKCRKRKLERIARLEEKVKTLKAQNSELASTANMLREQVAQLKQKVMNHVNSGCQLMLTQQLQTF

O=C1C[C@@H](c2ccc(O)cc2)Oc2cc(O)ccc21 [LIQUIRTIGENIN]
inhibition at 5 µg/mL (U-937 [1]): 11% | inhibition at 5 µg/mL (U-937 [2]; U-937, 24 h): 34% | inhibition at 5 µg/mL (U-937 [3]): 24% | Activity [4]: 82% | inhibition at 5 µg/mL (U-937 [5]): 17% | inhibition of growth at 40 µg/mL (Prevotella intermedia [6]): 85% | Activity [7]: 83% | Activity [8]: 79% | Activity (Prevotella intermedia [9]): Active | Activity [10]: 95% | Activity (U-937 [11]): Non-toxic | Activity [12]: 95% | inhibition [13]: 20% | inhibition at 5 µg/mL (U-937 [14]; U-937, 24 h): 23% | Activity (Prevotella intermedia [15]): Active | inhibition [16]: 21% | inhibition [17]: 39% | inhibition at 5 µg/mL (U-937 [18]; U-937, 24 h): 24% | Activity [19]: 87%

O=C(/C=C/c1ccc(O)cc1)c1ccc(O)cc1O [ISOLIQUIRITIGENIN]
inhibition at 5 µg/mL (U-937 [1]): 34% | inhibition (Prevotella intermedia [20]): Active | inhibition (U-937 [2]): Active | inhibition (Porphyromonas gingivalis [21]): inactive | inhibition (U-937 [22]): Dose-dependent effect | inhibition (U-937 [23]): Active | Activity (Porphyromonas gingivalis [24]): Active | inhibition (U-937 [25]): Dose-dependent effect | Activity (Fusobacterium nucleatum [26]): Dose-dependent effect | inhibition at 5 µg/mL (U-937 [3]): 89% | Activity [4]: 78% | Activity (Porphyromonas gingivalis [27]): Dose-dependent effect | MIC (Porphyromonas gingivalis [27]): 40 µg/mL (≈ 156 µM) | inhibition of growth at 5 µg/mL (Prevotella intermedia [28]): 58% | inhibition at 5 µg/mL (U-937 [5]): 87% | inhibition (U-937 [29]): Active | Activity [7]: 82% | Activity [8]: 48% | Activity (Prevotella intermedia [9]): Active | Activity [10]: 97% | Activity (U-937 [11]): Non-toxic | Activity [12]: 91% | Activity (Fusobacterium nucleatum [30]): Active | inhibition of growth at 40 µg/mL (Fusobacterium nucleatum [31]): 70% | inhibition [13]: Active | inhibition (U-937 [32]): Dose-dependent effect | inhibition (U-937 [14]): Active | Activity (Prevotella intermedia [15]): Active | inhibition [16]: 52% | Activity (Prevotella intermedia [33]): Dose-dependent effect | MIC (Prevotella intermedia [33]): 10 µg/mL (≈ 39 µM) | inhibition (U-937 [34]): Dose-dependent effect | inhibition (U-937 [35]): Dose-dependent effect | inhibition [17]: Active | inhibition (U-937 [18]): Active | Activity [19]: 67% | Activity (Fusobacterium nucleatum [36]): Active | Activity (Porphyromonas gingivalis [37]): Active
